In ChEMBL document CHEMBL1149101, “New antibacterial agents derived from the DNA gyrase inhibitor cyclothialidine” (J Med Chem, 2004) one finds MNEC and MIC data, which are given here for 22 compounds.

By MIC is commonly meant the least concentration at which growth counts as inhibited.

≈ marks a conversion by molar mass, not a printed value.

In test [1] the target is DNA gyrase (Escherichia coli) (UniProt P0AES6+P0AES4).
The subject of a further test is Micrococcus luteus. Put plainly: Minimum inhibitory concentration against Micrococcus luteus ATCC 8340. It counts as functional. The gist of the method:
(§1)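 Agar dilution per NCCLS in BB2 agar + 1% Isovitalex + 7.5% sheep blood + menadione, compound added to melted medium at 50 °C. About 10⁴ CFU/spot from diluted overnight cultures, multipoint-inoculated.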

For the next test, the system named is Neisseria meningitidis. Put plainly: Minimum inhibitory concentration against Neisseria meningitides 69480. It counts as functional. The procedure, abridged:
as §1

In test [2] the test system is Staphylococcus aureus. In words: Minimum inhibitory concentration against Staphylococcus aureus 887. The format is functional. The procedure, abridged: as §1
The next test concerns Streptococcus pyogenes. In words: Minimum inhibitory concentration against Streptococcus pyogenes b15. The following applies: Streptococcus pyogenes; read-out: MIC.
Test [3] has as its system Staphylococcus aureus. Put plainly: Minimum inhibitory concentration against Staphylococcus aureus Smith. The format is functional. The gist of the method:
(§2)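 NCCLS agar dilution on Mueller–Hinton agar, compound incorporated into melted medium at 50 °C. Inoculum about 10⁴ CFU/spot from diluted overnight cultures, multipoint-applied.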

In test [4] the test system is Staphylococcus aureus. In words: Minimum inhibitory concentration against Staphylococcus aureus ATCC 25923. The format is functional. The gist of the method:
as §2

The subject of a further test is Escherichia coli. Put plainly: Minimum inhibitory concentration against Escherichia coli 25922. It counts as functional. The procedure, abridged:
as §2

In another test the test system is Enterococcus faecalis. In words: Minimum inhibitory concentration against Enterococcus faecalis 6. The format is functional. The procedure, abridged: as §2
Test [5] concerns Stenotrophomonas maltophilia. In words: Minimum inhibitory concentration against Xanthomonas maltophilia AC739. The format is functional. The gist of the method: as §2
Test [6] deals with Staphylococcus epidermidis. In words: Minimum inhibitory concentration against Staphylococcus epidermidis 16/2. The format is functional. The gist of the method: as §2
Setting [7] is: Staphylococcus aureus, read-out: MIC.
Setting [8] is: Staphylococcus aureus, ATCC 25923, read-out: MIC.

In the case of `COC(=O)[C@@H]1CSCc2c(O)cc(OC)c(C)c2C(=O)OCCCCCCCC/C(S)=N/1`, the MNEC in test [1] is > 1 µg/mL.
`COc1cc(O)c2c(c1C)C(=O)OC[C@H](NC(=O)OC(C)(C)C)C(=O)N[C@H](C(N)=O)CSC2`: the minimal inhibitory concentration (MIC) with Micrococcus luteus is 16 µg/mL (≈ 33.1 µM); in the test on Neisseria meningitidis, 4 µg/mL (≈ 8.27 µM); against Staphylococcus aureus [2] it was > 64 µg/mL; with Streptococcus pyogenes, 16 µg/mL (≈ 33.1 µM). In test [1], this compound yielded an MNEC of 0.1 µg/mL.
For the compound `COC(=O)[C@@H]1CSCc2c(O)cc(OC)c(C)c2C(=O)OC[C@H](C)C(=O)N1`, the minimal inhibitory concentration (MIC) worked out at 16 µg/mL (≈ 40.3 µM) in the test with Micrococcus luteus, 8 µg/mL (≈ 20.1 µM) in the test on Neisseria meningitidis, 16 µg/mL (≈ 40.3 µM) against Staphylococcus aureus [2] and 16 µg/mL (≈ 40.3 µM) in the test on Streptococcus pyogenes. In test [1], this compound registered an MNEC of 0.4 µg/mL.
With `COC(=O)[C@@H]1CSCc2c(O)cc(OC)c(C)c2C(=O)OCCCCCC(=O)N1`, the results for the minimum inhibitory concentration (MIC) with Staphylococcus aureus [3] (setting [7]) and in the test with Staphylococcus aureus [4] (setting [8]) were 32 µg/mL (≈ 75.2 µM) and > 64 µg/mL, respectively. In test [1], the MNEC came to 2 µg/mL.
As to `COC(=O)[C@@H]1CSCc2ccc(O)c(C)c2C(=O)OCC(NC(=O)OC(C)(C)C)C(=O)N1` (some centres not stated), in the test with Micrococcus luteus, the minimum inhibitory concentration (MIC) was > 128 µg/mL. Besides, the MNEC in test [1] was > 100 µg/mL.
Regarding `COC(=O)[C@@H]1CSCc2c(O)cc(O)c(C)c2C(=O)OC[C@@H](NC(=O)OC(C)(C)C)C(=O)N1`, the MIC against Micrococcus luteus amounted to 128 µg/mL (≈ 264 µM); against Neisseria meningitidis, 32 µg/mL (≈ 66 µM). The MNEC in test [1] is 1 µg/mL.
Regarding `COC(=O)[C@@H]1CSCc2c(O)cccc2C(=O)OCC(NC(=O)OC(C)(C)C)C(=O)N1` (some centres not stated), the minimal inhibitory concentration (MIC) with Micrococcus luteus was > 128 µg/mL. Further, the MNEC in [1] was > 1 µg/mL.
Take `COC(=O)[C@@H]1CSCc2c(O)cc(O)c(C)c2C(=O)OCC(NC(=O)[C@@H]2C(O)CCN2C(=O)OC(C)(C)C)C(=O)N1` (some centres not stated): the minimum inhibitory concentration (MIC) with Micrococcus luteus is 8 µg/mL (≈ 13.4 µM); in the test with Neisseria meningitidis, 64 µg/mL (≈ 107 µM); against Staphylococcus aureus [2], > 64 µg/mL; in the test with Streptococcus pyogenes, 32 µg/mL (≈ 53.5 µM). In test [1], this compound displayed an MNEC of 0.05 µg/mL.
Take `COC(=O)[C@@H]1CSCc2c(O)cc(O)c(C)c2C(=O)OC[C@H](NC(C)=O)C(=O)N1`: the MIC was 128 µg/mL (≈ 300 µM) in the test with Micrococcus luteus, 32 µg/mL (≈ 75 µM) in the test with Neisseria meningitidis, > 64 µg/mL against Staphylococcus aureus [2] and > 64 µg/mL in the test on Streptococcus pyogenes. For the same compound, the MNEC in [1] worked out at 0.4 µg/mL.
As to `COC(=O)[C@@H]1CSCc2c(O)cc(O)c(C)c2C(=O)OC[C@H](NC(=O)[C@@H]2CCCN2C(=O)OC(C)(C)C)C(=O)N1`, the results for the minimum inhibitory concentration (MIC) against Micrococcus luteus, against Staphylococcus aureus [2] and in the test with Streptococcus pyogenes were 64 µg/mL (≈ 110 µM), > 64 µg/mL and > 64 µg/mL, respectively. Moreover, in test [1], the MNEC was 2.5 µg/mL.
`COC(=O)[C@@H]1CSCc2c(O)cc(O)c(C)c2C(=O)OCC(NC(=O)[C@H]2C(O)CCN2C(=O)OC(C)(C)C)C(=O)N1` (some centres not stated): the minimum inhibitory concentration (MIC) was 128 µg/mL (≈ 214 µM) in the test with Micrococcus luteus and > 64 µg/mL in the test with Staphylococcus aureus [2]. In test [1], the MNEC stood at 1 µg/mL.
`COC(=O)[C@@H]1CSCc2c(O)ccc(C)c2C(=O)OCC(NC(=O)OC(C)(C)C)C(=O)N1` (some centres not stated) registered an MIC with Micrococcus luteus of 32 µg/mL (≈ 68.3 µM). In test [1], the MNEC turned out to be 1 µg/mL.
Regarding `COC(=O)[C@@H]1CSCc2c(O)cc(O)c(C)c2C(=O)OCCC(=O)N1`, the MIC against Micrococcus luteus came out at 16 µg/mL (≈ 43.3 µM); against Neisseria meningitidis, 32 µg/mL (≈ 86.6 µM). In test [1], this compound registered an MNEC of 0.25 µg/mL.
Turning to `COC(=O)[C@@H]1CSCc2c(O)cc(OC)c(C)c2C(=O)OCCCCCC/C(S)=N/1`, the minimum inhibitory concentration (MIC) in the test on Staphylococcus aureus [3] (setting [7]) and in the test with Staphylococcus aureus [4] (setting [8]) was 16 µg/mL (≈ 35.1 µM) in each case. Moreover, the MNEC in test [1] amounted to 0.5 µg/mL.
For `COC(=O)[C@@H]1CSCc2cccc(C)c2C(=O)OCC(NC(=O)OC(C)(C)C)C(=O)N1` (some centres not stated), the MNEC in [1] was > 1 µg/mL.
Turning to `COC(=O)[C@@H]1CSCc2c(O)cc(OC)c(C)c2C(=O)OCC/C(S)=N/1`, the MIC with Escherichia coli was > 64 µg/mL; with Enterococcus faecalis it was 4 µg/mL (≈ 10 µM); in the test with Staphylococcus aureus [3], 2 µg/mL (≈ 5.01 µM); in the test on Staphylococcus aureus [3] (setting [7]), 2 µg/mL (≈ 5.01 µM); in the test on Staphylococcus aureus [4], 2 µg/mL (≈ 5.01 µM); with Staphylococcus aureus [4] (setting [8]), 2 µg/mL (≈ 5.01 µM). The results for the MIC (in [5]; in test [6]; in the test with Streptococcus pyogenes) were 8 µg/mL (≈ 20 µM), 0.5 µg/mL (≈ 1.25 µM) and 4 µg/mL (≈ 10 µM), respectively. The compound also registered an MNEC in test [1] of 0.05 µg/mL.
In the case of `COC(=O)[C@@H]1CSCc2c(O)cc(O)c(C)c2C(=O)OCC(NC(=O)CCO)C(=O)N1` (some centres not stated), the results for the MIC in the test on Micrococcus luteus, in the test with Staphylococcus aureus [2] and with Streptococcus pyogenes were 16 µg/mL (≈ 35.1 µM), > 64 µg/mL and > 64 µg/mL, respectively. This compound also returned an MNEC in [1] of 0.2 µg/mL.
As for `COc1cc(O)c2c(c1C)C(=O)OC[C@H](NC(=O)OC(C)(C)C)C(=O)N[C@H](CO)CSC2`, the MIC against Micrococcus luteus is 64 µg/mL (≈ 136 µM); in the test on Neisseria meningitidis, 64 µg/mL (≈ 136 µM); in the test with Staphylococcus aureus [2] it was > 64 µg/mL; in the test on Streptococcus pyogenes it was 64 µg/mL (≈ 136 µM). Further, in [1], the MNEC worked out at 2.5 µg/mL.
As for `COC(=O)c1c(C)c(OC)cc(O)c1CSC[C@H](NC(C)=O)C(=O)OC`, the MIC with Staphylococcus aureus [3] (setting [7]) and in the test on Staphylococcus aureus [4] (setting [8]) was > 64 µg/mL each time. This compound also registered an MNEC in [1] of 2 µg/mL.
For `COC(=O)[C@H]1CSCc2c(O)cc(O)c(C)c2C(=O)OC[C@H](NC(=O)OC(C)(C)C)C(=O)N1`, the minimal inhibitory concentration (MIC) in the test with Micrococcus luteus and with Neisseria meningitidis was 128 µg/mL (≈ 264 µM) each time. For the same compound, in test [1], the MNEC worked out at 4 µg/mL.
Consider `COc1cc(O)c2c(c1C)C(=O)OC[C@H](NC(=O)OC(C)(C)C)C(=O)N[C@H](C(=O)O)CSC2`, for which the MIC in the test on Micrococcus luteus, in the test on Staphylococcus aureus [2] and in the test on Streptococcus pyogenes was > 64 µg/mL throughout. In addition, the MNEC in test [1] turned out to be 10 µg/mL.
As for `COC(=O)[C@@H]1CSCc2c(O)cc(OC)c(C)c2C(=O)OCCCCCCCCC(=O)N1`, the MNEC in test [1] is > 1 µg/mL.
